# Screening results deposited in PubChem by several laboratories.
# Sampled rows, rich in hits. Any-hit rate of the full collection: about 9.2%.
# Autophagy HCS: modulators of autophagy; hit rate 0.98% among 190,000; MEF GFP-LC3 puncta imaging; test concentration mostly 10 µM; AID 463193; calls only at 10 µM (by protocol);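 active = percentage of spot-positive cells more than 3 SD above its plate mean, without a fluorescence outlier flag or 80% toxicity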;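 also: spot-positive cell cutoff set from DMSO-treated cells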
# bCat KO growth: beta-catenin-lacking colon tumor cell growth suppression. HCT116 beta-catenin knockout viability, CellTiter-Glo, 60 h; active compounds read low. hit rate 1.5% among 140,000. viability, % at 10 µM. AID 818;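 active = viability at or under a set limit, the compound median less 4 SD, cut at about 6% in these data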;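 also: 0% = Hyamine 1622 control at 20 µM and 100% = untreated cell control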
# Dynein transport: blocks dynein driven cargo transport along microtubules; hit rate 0.47% among 220,000; z-score, hits read low; AID 1381; 3617.4 mouse cells, GR-EGFP nuclear translocation imaging; test concentration mostly 20 µM; stimulated with dexamethasone, 1 µM; active compounds read low;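 active = plate z-score of nuclear minus cytoplasmic receptor signal below a set negative limit, without overly bright fluorescence or cell loss, cut at about -3.5 in these data, passing the limit was not always enough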;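 also: z-score of nuclear minus cytoplasmic ring GR-EGFP intensity difference per well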
#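 Buffer or medium – tet-free medium with charcoal-stripped serum · Signal – automated 10x imaging of fixed Hoechst-stained cells · Also added – dexamethasone agonist, 1.0 µM final, for 30 min · Incubation – induction 48 h, compound 1 h, agonist 30 min · Read-out – GR-EGFP nuclear translocation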
# HCT116 PTEN-null: suppresses growth of cells with PTEN deletion; HCT116 PTEN-null viability, CellTiter-Glo, 60 h; active compounds read low; viability, % at 10 µM; hit rate 1.2% among 140,000; AID 827;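 active = viability at or below a set limit, 4 SD under the median of all tested compounds, cut at about 3.7% in these data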;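 also: PTEN knockout HCT116 line with beta catenin targeted HCT116 as companion control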
# Lmaj promast: inhibitors of Leishmania major promastigote growth; hit rate 9% among 200,000; Leishmania major promastigotes, resazurin fluorescence viability; inhibition, % at 10 µM; AID 1063; in the data active = inhibition above about 50%;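 also: promastigotes grown with compound for 44 hours at 28 °C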
# An asterisk follows results filed as active; i = inactive; / = no result given; + = active, no number.
SMILES,Autophagy HCS,bCat KO growth,Dynein transport,HCT116 PTEN-null,Lmaj promast
COc1ccccc1N1CCN(C(=O)CN2C(=O)c3ccccc3S2(=O)=O)CC1,/,/,0.019,/,/
Cc1cc(C)cc(NC(=O)CSc2ncc(S(=O)(=O)c3ccccc3)c(=O)[nH]2)c1,i,94,-0.23,98,53*
O=C(NC(=S)Nc1ccccc1O)c1ccc(Cl)cc1Cl,i,/,-0.86,/,-2
Cc1ccc(-n2c(Cl)c(Cl)nc(Cl)c2=O)cc1,i,4.9*,-4.1*,2.5*,17
CCN(c1ccccc1)S(=O)(=O)c1ccc(C(=O)Nc2nnc(C3CC3)o2)cc1,i,/,0.96,/,94*
Clc1ncnc2c1oc1ccccc12,i,4.1*,-0.94,9,2
S=C(c1ccc(N2CCOCC2)cc1)N1CCCCC1,i,88,-0.59,96,81*
NC(=O)c1cc([N+](=O)[O-])cc2c1C=Cc1ccccc1O2,i,/,-0.67,/,90*
CCOc1cccc(/C=N/NC(=S)Nc2ccccc2[N+](=O)[O-])c1O,i,/,-0.25,/,95*
Cn1cccc1/C=C1\CCC/C(=C\c2cccn2C)C1=O,i,64,-0.33,67,44
COc1ccc(Cl)cc1N=Cc1c(O)cc(C)oc1=O,i,/,-2,/,-8
Cc1ccccc1-c1cccc([C@@H]2C[C@H]3CN(Cc4cccnc4)C(=O)[C@]34CCCN24)c1,i,/,-0.76,/,63*
O=C(CSCc1ccccc1Cl)NCCSc1ccccn1,i,/,-0.3,/,4
O=C(CCN1CCN(c2ccccc2)CC1)NNC(=S)Nc1ccccc1Cl,i,/,-0.33,/,0
CCCC(c1nnnn1C1CCCCC1)N1CCN(C2CCCC2)CC1 (stereo not drawn),i,82,0.21,78,-6
CCCN(CCC)CCCNC(=S)Nc1ccc2nc(N3CCN(C)CC3)cc(C)c2c1,+,/,-0.26,/,65*
CCCS(=O)(=O)N1CCN(c2cc3c(cc2[N+](=O)[O-])n(C)c(=O)n3C)CC1,i,/,0.71,/,0
CNC(=S)N1N=C(c2ccc(C)cc2)CC1c1ccc(N(C)C)cc1 (stereo not drawn),i,/,-0.81,/,8
O=C1CCCC(=O)C1=Cc1c[nH]c2ccccc12,i,98,0.16,106,1
CN(Cc1ccccc1)c1nc2c(c(=O)n(C)c(=O)n2C)n1CCSc1ncccn1,i,104,-0.028,100,-2
CC(C)CCN1CCN(Cc2cnc(-c3ccccc3)s2)CC1CCO (stereo not drawn),i,/,-0.92,/,88*
COC(=O)c1ccc(NC(=O)CSC2=Nc3ccccc3C3CC=NN23)cc1 (stereo not drawn),i,77,-0.64,77,55*
COc1ccc(CCNC(=O)CSc2nc(O)c(C(C)C)c(=O)[nH]2)cc1OC,i,92,-0.37,97,-9
CN=c1scc(-c2ccccc2F)n1/N=C/c1ccc(O)c(O)c1O,i,/,-0.3,/,-5
O=C(CSc1ccc(-c2ccncc2)nn1)c1ccccc1,i,/,0.64,/,42
SMILES,Autophagy HCS,bCat KO growth,Dynein transport,HCT116 PTEN-null,Lmaj promast
Cc1ccc2cc(CN(Cc3ccc(F)cc3)Cc3nnnn3C3CCCC3)c(=O)[nH]c2c1,i,84,0.83,71,81*
COc1ccc(-c2nnnn2-c2ccc(F)cc2F)cc1,i,/,-0.43,/,3
COc1ccc(N/N=C(\C=N\O)C(=O)c2ccc(OC)cc2)cc1,+,19,0.15,22,3
COc1ccc2c(C)nc(Nc3nc(-c4ccccc4)cc(=O)[nH]3)nc2c1,/,/,-0.2,/,/
CN(C)c1nc(Nc2ccccc2)nc(Oc2ccc(=O)[nH]n2)n1,i,90,-0.53,90,2
CCCCNC(=O)c1ccccc1NC(=O)CCC,i,/,1.3,/,-2
Cc1nc(N2CCN(Cc3ccccc3)CC2)[nH]c(=O)c1C,i,/,0.57,/,-2
CC1CC(C)CN(CCCNC(=O)Cc2c(C(=O)O)n(C)c3ccccc23)C1 (stereo not drawn),i,97,0.045,107,-2
CCOC(=O)c1cc(C(=O)c2cc(F)ccc2O)coc1=N,i,82,-0.39,89,-10
C=CCNC(=O)CSc1ccc(Cl)cc1,i,87,-0.18,85,-4
CCOC(=O)CSc1nc(=O)n2cccc(C)c2n1,+,/,0.39,/,0
CCCCNC(=O)CCC(=O)Nc1ccc2nc(N3CCCCC3)cc(C)c2c1,i,/,0.16,/,7
O=C(CCNC(=O)c1ccccc1Cl)Nc1ccc(Cl)c(C(F)(F)F)c1,i,91,0.27,86,51*
COc1ccc(CNC(=O)c2ccc(-c3ccccc3)cc2)cc1,i,102,0.094,96,-7
Cc1ccc(C(=O)C(C)Oc2cccc(NC(=O)c3ccco3)c2)cc1 (stereo not drawn),i,85,0.062,87,97*
O=C(CN(C(=O)c1ccc(Cl)cc1)C1CCCCC1)Nc1ccc(Cl)c([N+](=O)[O-])c1,i,30,0.45,22,85*
CC(C)(C)c1ccc(C2(C)NC(=O)N(CC(=O)Nc3ccc4c(c3)OCO4)C2=O)cc1 (stereo not drawn),i,53,-0.11,62,77*
O=C(/C=C/c1ccccc1)NNc1ccc(Cl)cc1,i,/,1.2,/,99*
COc1ccc(OC)c(-n2c(SC)nnc2-c2c[nH]c3ccccc23)c1,i,80,-0.35,85,65*
CC(C)C(=O)NC(c1ccco1)c1c(O)ccc2ccccc12 (stereo not drawn),i,79,-0.42,83,29
CCOC(=O)Cn1c(=NC(=O)c2ccc([N+](=O)[O-])s2)sc2ccccc21,i,49,-0.65,29,80*
CC(=O)N/C(=C\c1ccc(Cl)cc1)C(=O)O,/,/,0.22,/,/
COc1ccc(CCn2c(-c3cc([N+](=O)[O-])cc([N+](=O)[O-])c3)nc3nc4ccccc4nc32)cc1OC,i,72,0.2,78,80*
C(=N\Nc1ncnc2ccccc12)/c1ccccc1,+,/,1.1,/,-13
COCCn1c(Cc2ccccc2)nnc1SCc1ccc([N+](=O)[O-])cc1,i,92,-0.094,92,51*
C=CCN1C(=O)C(C)(C)N(C(C)=O)c2ccccc21,i,101,-1.1,104,-2
O=S(=O)(NN1CCOCC1)c1ccc(Cl)s1,i,/,-0.28,/,-9
COc1ccc(-c2nn(-c3ccccc3)cc2C(=O)N/N=C/c2ccc([N+](=O)[O-])o2)cc1,i,/,-0.81,/,65*
CCOCCCNC(=O)C(c1ccc(OC)cc1)N(Cc1cccs1)C(=O)c1ccccn1 (stereo not drawn),i,/,2.7,/,-4
